Data reported in ChEMBL document CHEMBL1133697, “New selective and potent 5-HT(1B/1D) antagonists: chemistry and pharmacological evaluation of N-piperazinylphenyl biphenylcarboxamides and biphenylsulfonamides” (J Med Chem, 2000).

Key:
[1] = target: T1, 5-hydroxytryptamine receptor 1A (Rattus norvegicus, UniProt P19327); experiment: Inhibition activity against 5-hydroxytryptamine 1A receptor in rat hippocampus membranes using radio binding assays; format: cell membranes, Membrane
T1 sequence (P19327 whole entry): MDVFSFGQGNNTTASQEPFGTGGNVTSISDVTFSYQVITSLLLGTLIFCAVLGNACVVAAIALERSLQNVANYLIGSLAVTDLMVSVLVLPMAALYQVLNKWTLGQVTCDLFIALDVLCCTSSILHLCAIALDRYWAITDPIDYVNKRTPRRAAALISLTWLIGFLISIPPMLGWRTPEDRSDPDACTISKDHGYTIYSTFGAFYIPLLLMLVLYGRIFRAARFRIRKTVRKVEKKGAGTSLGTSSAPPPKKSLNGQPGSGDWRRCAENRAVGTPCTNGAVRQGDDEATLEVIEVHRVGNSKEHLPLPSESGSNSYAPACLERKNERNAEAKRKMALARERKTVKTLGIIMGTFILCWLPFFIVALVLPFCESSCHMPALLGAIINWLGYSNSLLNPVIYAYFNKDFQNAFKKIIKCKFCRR
Procedure, shortened: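 Displacement of 0.5 nM [3H]8-OH-DPAT from 5-HT1A sites in rat hippocampal membranes, following a previously reported method. IC50 in nM, mean of at least 3 determinations ±SEM unless indicated otherwise.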

[2] = target: Serotonin (5-HT) receptor (Homo sapiens) (UniProt P30939+P41595+Q13639+P28222+P46098+P08908+P28221+P28223+P28335+P28566+P34969+P50406+P47898+A5X5Y0+O95264+Q70Z44+Q8WXA8); experiment: 5-hydroxytryptamine level in K+ induced 5-hydroxytryptamine release in guinea pig cortex.; format: functional, tissue-based; details: Cavia porcellus, target entry is the homologue from another species
Procedure, shortened: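 Guinea pig (male Dunkin-Hartley) cerebral cortex slices loaded with [3H]5-HT for 30 min, then superfused with oxygenated Krebs solution. Two 4-min 30 mM K+ pulses at 68 and 108 min (S1, S2). Sumatriptan 3 µM, alone or with test compound at 30 nM, 300 nM or 3 µM, given before and during S2. Tabulated value is at 300 nM, reported as % of control S2/S1 ratio; mean (SEM) of 3-4 determinations.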

[3] = Partition coefficient (logP); details: octanol/water
[4] = pA2 value for the effect in RSV model.; format: functional
Procedure, shortened: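 Isolated rabbit saphenous vein segments were held in organ baths and given two cumulative sumatriptan concentration-response curves. The second curve was run after 60 min incubation with antagonist or vehicle. Apparent pA2 was derived from a single antagonist concentration in at least three preparations.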

[5] = Partition coefficient (logD7.4); details: octanol/water, pH 7.4
[6] = target: 5-hydroxytryptamine receptor 1B (Rattus norvegicus, UniProt P28564); experiment: Inhibition affinity against 5-HT-1B receptor in rat frontal cortex using radio binding assay; format: tissue-based
[7] = target: Sodium-dependent serotonin transporter (Homo sapiens, UniProt P31645); experiment: Inhibition of 5-hydroxytryptamine reuptake
Chain of Sodium-dependent serotonin transporter (P31645 whole entry): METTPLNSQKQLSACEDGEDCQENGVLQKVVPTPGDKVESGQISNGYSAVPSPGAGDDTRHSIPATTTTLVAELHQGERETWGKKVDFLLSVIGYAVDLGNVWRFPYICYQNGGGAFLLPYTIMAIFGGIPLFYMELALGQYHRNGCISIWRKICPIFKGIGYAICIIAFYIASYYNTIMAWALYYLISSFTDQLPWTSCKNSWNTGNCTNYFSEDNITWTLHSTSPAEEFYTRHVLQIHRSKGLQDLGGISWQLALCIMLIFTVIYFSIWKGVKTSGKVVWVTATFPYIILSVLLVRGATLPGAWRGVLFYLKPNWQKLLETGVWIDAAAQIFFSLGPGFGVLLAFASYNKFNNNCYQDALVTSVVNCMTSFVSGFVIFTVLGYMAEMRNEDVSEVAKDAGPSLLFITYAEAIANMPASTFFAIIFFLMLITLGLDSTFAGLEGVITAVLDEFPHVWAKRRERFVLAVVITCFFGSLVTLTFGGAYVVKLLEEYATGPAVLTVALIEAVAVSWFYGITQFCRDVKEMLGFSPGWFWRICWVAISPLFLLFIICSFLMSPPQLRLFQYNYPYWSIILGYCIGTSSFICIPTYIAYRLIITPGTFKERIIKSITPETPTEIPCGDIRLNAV

Chain of 5-hydroxytryptamine receptor 1B (P28564 whole entry): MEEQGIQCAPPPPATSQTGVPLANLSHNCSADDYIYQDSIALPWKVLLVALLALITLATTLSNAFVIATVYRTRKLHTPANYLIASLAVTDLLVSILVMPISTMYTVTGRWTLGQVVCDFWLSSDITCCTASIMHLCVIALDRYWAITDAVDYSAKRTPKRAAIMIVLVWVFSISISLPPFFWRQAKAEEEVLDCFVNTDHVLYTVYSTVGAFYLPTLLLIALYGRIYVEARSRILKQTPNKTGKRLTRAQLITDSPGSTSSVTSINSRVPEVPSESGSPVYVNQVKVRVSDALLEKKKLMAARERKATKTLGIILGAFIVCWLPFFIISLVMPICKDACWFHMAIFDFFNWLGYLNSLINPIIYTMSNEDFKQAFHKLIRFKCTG

SMILES: COc1ccc(NC(=O)c2ccc(-c3ccc(C(=N)N)cc3C)cc2)cc1N1CCN(C)CC1
- IC50 [1]: 23 nM
- Control [2]: 155%
- logP [3]: 3.61
- pA2 [4]: 9.6
- logD [5]: -0.35
- IC50 [6]: 0.5 nM
- IC50 [7]: 407 nM

SMILES: Cc1nc(-c2ccc(-c3ccc(C(=O)N4CCc5cc6c(cc54)C4(CCN(C)CC4)CO6)cc3)c(C)c2)no1 [SB-224289]
- Control [2]: 134%
- logP [3]: 6.29
- pA2 [4]: 7.4
- logD [5]: 4.64
- IC50 [6]: 2 nM
- IC50 [7]: 4700 nM

SMILES: Cc1nc(-c2ccc(-c3ccc(C(=O)Nc4ccc(OS(=O)(=O)C(F)(F)F)c(N5CCN(C)CC5)c4)cc3)c(C)c2)no1
- IC50 [1]: > 10000 nM
- logP [3]: 6.06
- logD [5]: 5.64
- IC50 [6]: 700 nM
- IC50 [7]: > 1000 nM

SMILES: COc1ccc(NC(=O)c2ccc(-c3ccc(C(N)=O)cc3C)cc2)cc1N1CCN(C)CC1
- IC50 [1]: 57 nM
- Control [2]: 162%
- logP [3]: 3.6
- pA2 [4]: 10
- logD [5]: 3.18
- IC50 [6]: 1.3 nM
- IC50 [7]: > 1000 nM

SMILES: Cc1nc(-c2ccc(-c3ccc(C(=O)Nc4ccc(O)c(N5CCN(C)CC5)c4)cc3)c(C)c2)no1
- IC50 [1]: > 1000 nM
- Control [2]: 122%
- logP [3]: 4.33
- pA2 [4]: 7.3
- logD [5]: 3.91
- IC50 [6]: 7.3 nM
- IC50 [7]: > 1000 nM

SMILES: COc1ccc(NC(=O)c2ccc(-c3ccc(-c4noc(C)n4)cc3C)cc2)cc1N1CCN(C)CC1 [GR-127935]
- IC50 [1]: 425 nM
- logP [3]: 4.9
- pA2 [4]: 9.9
- logD [5]: 4.48
- IC50 [6]: 1.6 nM
- IC50 [7]: 1000 nM

SMILES: COc1ccc(NC(=O)c2ccc(-c3ccc(-c4nnc(C)o4)cc3C)cc2)cc1N1CCN(C)CC1
- IC50 [1]: > 1000 nM
- Control [2]: 147%
- pA2 [4]: 9.1
- IC50 [6]: 0.93 nM
- IC50 [7]: > 1000 nM

SMILES: Cc1nc(-c2ccc(-c3ccc(C(=O)Nc4ccc(OCCF)c(N5CCN(C)CC5)c4)cc3)c(C)c2)no1
- IC50 [1]: 5000 nM
- Control [2]: 107%
- logP [3]: 5.33
- pA2 [4]: 8.3
- logD [5]: 4.91
- IC50 [6]: 10 nM
- IC50 [7]: 900 nM

SMILES: Cc1nnc(-c2ccc(-c3ccc(C(=O)Nc4ccc(OS(C)(=O)=O)c(N5CCN(C)CC5)c4)cc3)c(C)c2)o1
- IC50 [1]: 7000 nM
- Control [2]: 166%
- logP [3]: 3.38
- pA2 [4]: 8.3
- logD [5]: 2.96
- IC50 [6]: 70 nM
- IC50 [7]: 3800 nM

SMILES: Cc1nnc(-c2ccc(-c3ccc(C(=O)Nc4ccc(O)c(N5CCN(C)CC5)c4)cc3)c(C)c2)o1
- IC50 [1]: > 100 nM
- Control [2]: 147%
- logP [3]: 3.54
- pA2 [4]: 8
- logD [5]: 3.12
- IC50 [6]: 6.3 nM
- IC50 [7]: 4700 nM

SMILES: COc1ccc(NS(=O)(=O)c2ccc(-c3ccc(-c4nnc(C)o4)cc3C)cc2)cc1N1CCN(C)CC1
- IC50 [1]: 700 nM
- Control [2]: 155%
- logP [3]: 4.04
- pA2 [4]: 7
- logD [5]: 3.6
- IC50 [6]: 60 nM
- IC50 [7]: > 1000 nM
